{
  "source": "ChEMBL document CHEMBL1123747",
  "about": "“N-methyl derivatives of the 5-HT2 agonist 1-(4-bromo-2,5-dimethoxyphenyl)-2-aminopropane” (J Med Chem, 1987)",
  "format_in_all_cases": "functional",
  "key": {"[1]": {"organism": "Rattus norvegicus", "test": "The compound was tested for effective dose ( ED 50) against stimulus generation with rats trained to discriminate (R) (-)-DOB from saline.", "outline": "(§1)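 Male Sprague-Dawley rats (n = 6) on a two-lever operant task for sweetened milk, VI 15-s schedule. Trained to discriminate 0.2 mg/kg ip training drug from 1.0 mL/kg 0.9% saline, 15 min pre-session. Test doses were given ip in random order to groups of 3–6, with 15-min pretreatment and a 2.5-min extinction session. ED50 was calculated from dose-response data.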"}, "[2]": {"organism": "Rattus norvegicus", "test": "The number of responses made on the (R)(-)-DOB appropriate level, generation studies was calculated at dose 0.2 mg / kg", "outline": "(§2)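 Male Sprague-Dawley rats (n = 6) were trained on a two-lever operant task for sweetened-milk reward to discriminate 0.2 mg/kg (R)-(-)-DOB-HCl ip from 1.0 mL/kg 0.9% saline, with a VI 15-s schedule and 15-min sessions. Test doses were given ip 15 min before a 2.5-min extinction session, in random order, to groups of 3-6 rats. Read-out was % drug-lever responses; fewer than five total responses counted as disrupted.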"}, "[3]": {"organism": "Rattus norvegicus", "test": "The number of responses made on the (R)(-)-DOB appropriate level, generation studies was calculated at dose 0.4 mg / kg", "outline": "as §2"}, "[4]": {"organism": "Rattus norvegicus", "test": "The number of responses made on the (R)(-)-DOB appropriate level, generation studies was calculated at dose 0.7 mg / kg", "outline": "as §2"}, "[5]": {"organism": "Rattus norvegicus", "test": "The number of responses made on the (R)(-)-DOB appropriate level, generation studies was calculated at dose 1.1 mg / kg", "outline": "as §2"}, "[6]": {"organism": "Rattus norvegicus", "test": "The number of animals responding per number of animals receiving the drug(4/4) in the stimulus-generation studies was calculated at dose 1.1 mg / kg", "outline": "(§3)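 Male Sprague-Dawley rats were trained to discriminate 0.2 mg/kg ip training drug from saline (two levers, VI 15-s, milk reward). Test doses were given ip 15 min pre-session in random order to groups of 3–6. In the 2.5-min extinction session, rats making fewer than five total responses were counted as disrupted. N is animals responding over animals dosed.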"}, "[7]": {"organism": "Rattus norvegicus", "test": "The number of animals responding per number of animals receiving the drug(3/3) in the stimulus-generation studies was calculated at dose 0.7 mg / kg", "outline": "as §3"}, "[8]": {"organism": "Rattus norvegicus", "test": "The number of animals responding per number of animals receiving the drug(3/4) in the stimulus-generation studies was calculated at dose 0.4 mg / kg", "outline": "as §3"}, "[9]": {"organism": "Rattus norvegicus", "test": "The mean responses per minute during the 2.5 min extinction session in the stimulus-generation studies was calculated at dose 0.2 mg / kg", "outline": "(§4)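 Rats were trained on a two-lever drug-versus-saline discrimination (0.2 mg/kg ip training dose, VI 15-s, food reward). Challenge doses were given ip 15 min before a 2.5-min extinction test, in random order, to groups of 3–6 rats, with at least three training sessions between tests. Response rate is responses per minute over the extinction session.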"}, "[10]": {"organism": "Rattus norvegicus", "test": "The mean responses per minute during the 2.5 min extinction session in the stimulus-generation studies was calculated at dose 0.4 mg / kg", "outline": "as §4"}, "[11]": {"organism": "Rattus norvegicus", "test": "The mean responses per minute during the 2.5 min extinction session in the stimulus-generation studies was calculated at dose 0.7 mg / kg", "outline": "as §4"}, "[12]": {"organism": "Rattus norvegicus", "test": "The mean responses per minute during the 2.5 min extinction session in the stimulus-generation studies was calculated at dose 1.1 mg / kg", "outline": "as §4"}, "[13]": {"organism": "Rattus norvegicus", "test": "The number of animals responding per number of animals receiving the drug(3/3) in the stimulus-generation studies was calculated at dose 0.2 mg / kg", "outline": "as §3"}, "[14]": {"organism": "Rattus norvegicus", "test": "The number of responses made on the (R)(-)-DOB appropriate level, generation studies was calculated at dose 0.01 mg / kg", "outline": "as §2"}, "[15]": {"organism": "Rattus norvegicus", "test": "The number of responses made on the (R)(-)-DOB appropriate level, generation studies was calculated at dose 0.03 mg / kg", "outline": "as §2"}, "[16]": {"organism": "Rattus norvegicus", "test": "The number of responses made on the (R)(-)-DOB appropriate level, generation studies was calculated at dose 0.05 mg / kg", "outline": "as §2"}, "[17]": {"organism": "Rattus norvegicus", "test": "The number of responses made on the (R)(-)-DOB appropriate level, generation studies was calculated at dose 0.10 mg / kg", "details": "dose 0.1 mg / kg", "outline": "as §2"}, "[18]": {"organism": "Rattus norvegicus", "test": "The number of responses made on the (R)(-)-DOB appropriate level, generation studies was calculated at dose 0.20 mg / kg", "details": "dose 0.2 mg / kg", "outline": "as §2"}, "[19]": {"organism": "Rattus norvegicus", "test": "The number of animals responding per number of animals receiving the drug(4/4)in the stimulus-generation studies was calculated at dose 0.10 mg / kg", "details": "dose 0.1 mg / kg", "outline": "as §2"}, "[20]": {"organism": "Rattus norvegicus", "test": "The number of animals responding per number of animals receiving the drug(5/5) in the stimulus-generation studies was calculated at dose 0.03 mg / kg", "outline": "as §2"}, "[21]": {"organism": "Rattus norvegicus", "test": "The number of animals responding per number of animals receiving the drug(4/4) in the stimulus-generation studies was calculated at dose 0.01 mg / kg", "outline": "as §3"}, "[22]": {"organism": "Rattus norvegicus", "test": "The number of animals responding per number of animals receiving the drug (4/4)in the stimulus-generation studies was calculated at dose 0.20 mg / kg", "details": "dose 0.2 mg / kg", "outline": "as §3"}, "[23]": {"organism": "Rattus norvegicus", "test": "The number of animals responding per number of animals receiving the drug (5/5)in the stimulus-generation studies was calculated at dose 0.05 mg / kg", "outline": "as §3"}, "[24]": {"organism": "Rattus norvegicus", "test": "The mean responses per minute during the 2.5 min extinction session in the stimulus-generation studies was calculated at dose 0.01 mg / kg", "outline": "as §4"}, "[25]": {"organism": "Rattus norvegicus", "test": "The mean responses per minute during the 2.5 min extinction session in the stimulus-generation studies was calculated at dose 0.03 mg / kg", "outline": "as §4"}, "[26]": {"organism": "Rattus norvegicus", "test": "The mean responses per minute during the 2.5 min extinction session in the stimulus-generation studies was calculated at dose 0.05 mg / kg", "outline": "as §4"}, "[27]": {"organism": "Rattus norvegicus", "test": "The mean responses per minute during the 2.5 min extinction session in the stimulus-generation studies was calculated at dose 0.10 mg / kg", "details": "dose 0.1 mg / kg", "outline": "as §4"}, "[28]": {"organism": "Rattus norvegicus", "test": "The mean responses per minute during the 2.5 min extinction session in the stimulus-generation studies was calculated at dose 0.20 mg / kg", "details": "dose 0.2 mg / kg", "outline": "as §4"}, "[29]": {"organism": "Rattus norvegicus", "test": "1 The compound was tested for effective dose ( ED 50) against stimulus generation with rats trained to discriminate (R) (-)-DOB from saline.", "outline": "as §1"}},
  "data": [
    {"smiles": "COc1cc(C[C@H](C)N)c(OC)cc1Br", "values": [
      {"measurement": "ED50", "setting": "[1]", "result": 0.56, "unit": "mg/kg"},
      {"measurement": "Responding", "setting": "[2]", "result": 3, "unit": "%"},
      {"measurement": "Responding", "setting": "[3]", "result": 48, "unit": "%"},
      {"measurement": "Responding", "setting": "[4]", "result": 63, "unit": "%"},
      {"measurement": "Responding", "setting": "[5]", "result": 82, "unit": "%"},
      {"measurement": "No. of animals responding/animals receiving drug", "setting": "[6]", "result": 4},
      {"measurement": "No. of animals responding/animals receiving drug", "setting": "[7]", "result": 3},
      {"measurement": "No. of animals responding/animals receiving drug", "setting": "[8]", "result": 3},
      {"measurement": "Response rate", "setting": "[9]", "result": 12},
      {"measurement": "Response rate", "setting": "[10]", "result": 10.5},
      {"measurement": "Response rate", "setting": "[11]", "result": 10.8},
      {"measurement": "Response rate", "setting": "[12]", "result": 10.8},
      {"measurement": "No. of animals responding/animals receiving drug", "setting": "[13]", "result": 3}
    ]},
    {"smiles": "COc1cc(C[C@@H](C)N)c(OC)cc1Br", "values": [
      {"measurement": "Responding", "setting": "[14]", "result": 5, "unit": "%"},
      {"measurement": "Responding", "setting": "[15]", "result": 21, "unit": "%"},
      {"measurement": "Responding", "setting": "[16]", "result": 58, "unit": "%"},
      {"measurement": "Responding", "setting": "[17]", "result": 64, "unit": "%"},
      {"measurement": "Responding", "setting": "[18]", "result": 98, "unit": "%"},
      {"measurement": "No. of animals responding/animals receiving drug", "setting": "[19]", "result": 4},
      {"measurement": "No. of animals responding/animals receiving drug", "setting": "[20]", "result": 5},
      {"measurement": "No. of animals responding/animals receiving drug", "setting": "[21]", "result": 4},
      {"measurement": "No. of animals responding/animals receiving drug", "setting": "[22]", "result": 4},
      {"measurement": "No. of animals responding/animals receiving drug", "setting": "[23]", "result": 5},
      {"measurement": "Response rate", "setting": "[24]", "result": 12.5},
      {"measurement": "Response rate", "setting": "[25]", "result": 11.8},
      {"measurement": "Response rate", "setting": "[26]", "result": 12},
      {"measurement": "Response rate", "setting": "[27]", "result": 10.8},
      {"measurement": "Response rate", "setting": "[28]", "result": 12.3},
      {"measurement": "ED50", "setting": "[29]", "result": 0.05, "unit": "mg/kg"}
    ]}
  ]
}
